Experimental data as given in ChEMBL document CHEMBL1122423, “N-arylhydroxamic acid N,O-acyltransferase. Positional requirements for the substrate hydroxyl group” (J Med Chem, 1983).

Legend:
Cricetulus griseus [1] = species on record: Cricetulus griseus; assay: Inhibition of AHAT-catalyzed transacylation of 4-aminoazobenzene
How it was run: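 Partially purified hamster hepatic AHAT (2.5–3.75 mg protein) was preincubated 5 min with inhibitor (2.5 μmol in EtOH; 1 mM) before adding acyl-donor substrate (2.5 μmol) and 4-aminoazobenzene (0.375 μmol). The 2.5 mL mix held pyrophosphate pH 7, DTT and 1.15% KCl, at 37 °C in air. Stopped with TCA/EtOH; supernatant read spectrophotometrically (Booth). Percent inhibition vs control; three experiments in triplicate.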

Cricetulus griseus [2] = species on record: Cricetulus griseus; assay: Percent inhibition against AHAT when compound 8 is used as substrate at 1 mM concentration
How it was run: (§1)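 Partially purified hamster hepatic AHAT; 1 mM inhibitor (final) in ethanol was preincubated with enzyme for 5 min, then acyl donor (2.5 μmol) and 4-aminoazobenzene (0.375 μmol) were added. Mix: pyrophosphate buffer pH 7, DTT, KCl, 2.5 mL, 37 °C in air, read after 10 min. TCA-ethanol stop; spectrophotometric read-out of transacetylation. % inhibition vs control; three experiments in triplicate.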

Cricetulus griseus [3] = species on record: Cricetulus griseus; assay: Percent inhibition against AHAT when compound 10 is used as substrate at 1 mM concentration; how it was run: as §1

Compound | Transacetylation rate (Cricetulus griseus [1]) [nmol/min/mg] | inhibition (Cricetulus griseus [2]) [%] | inhibition (Cricetulus griseus [3]) [%]
CC(=O)N(O)c1ccc(-c2ccccc2)cc1 | 13.3 | – | –
CC(=O)N(O)c1ccc2c(c1)Cc1ccccc1-2 | 19.3 | – | –
CC(=O)N(O)c1ccc(/C=C/c2ccccc2)cc1 | 9.73 | – | –
CC(=O)Nc1ccc(-c2ccccc2)cc1O | 0.69 | – | –
CC(=O)Nc1cc2c(cc1O)-c1ccccc1C2 | 0.05 | – | –
O=C(CO)Nc1ccc(-c2ccccc2)cc1 | 0.03 | – | –
O=C(CO)Nc1ccc(/C=C/c2ccccc2)cc1 | 0.18 | – | –
CCN1C(=O)C=CC1=O | – | 77 | 86
NC(=O)CI | – | 99 | 99
CC(=O)Nc1ccc2c(c1O)Cc1ccccc1-2 | 0.11 | – | –
CC(=O)Nc1ccc(-c2ccccc2)cc1 | 0.27 | – | –
p-Chloromercuribenzenesulfonate | – | 92 | 96
O=C(CO)Nc1ccc2c(c1)Cc1ccccc1-2 | 0.02 | – | –
